Experimental data taken from ChEMBL document CHEMBL1127496, “The structural basis of camptothecin interactions with human serum albumin: impact on drug stability” (J Med Chem, 1994).

How the values were obtained:
[1] = Half-life in PBS buffer solution in the presence of human serum albumin; format: ADME; conditions: PBS buffer with human serum albumin
[2] = Half-life in PBS buffer solution in the absence of human serum albumin; format: ADME; conditions: PBS buffer without human serum albumin
In short: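 Lactone hydrolysis at 1 μM drug in PBS pH 7.40 ± 0.05, 37 °C, with or without 290 μM HSA. Aliquots taken at mixing and every 5 min, diluted in water, then run on C18 reversed-phase HPLC with fluorescence detection of lactone and carboxylate. t1/2 from nonlinear least-squares fit of lactone decay. At least three independent kinetic runs.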

[3] = organism: Homo sapiens; assay: Excited-state lifetime value for lactone form of compound bound to human serum albumin; format: ADME
In short: (§1)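 Phase-shift lifetimes, 30 MHz modulation, no polarizers, long-pass emission filters, in PBS pH 7.4 at 37 °C. Drug 20 μM (lactone or carboxylate form) titrated with HSA. Lifetimes corrected for HSA background (τH 3.2 ns, fH weighting). Bound lifetime τB extrapolated to infinite HSA by nonlinear least-squares fit to τC = τB + b·exp(−c[HSA]). Triplicate runs.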

[4] = organism: Homo sapiens; assay: Excited-state lifetime value for carboxylate form of compound bound to human serum albumin; format: ADME; conditions: in vitro; in short: as §1
[5] = Excited-state lifetime value for free carboxylate form of compound in solution; format: ADME
In short: (§2)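 Phase-shift fluorescence lifetime, 30 MHz modulated excitation, no polarizers, long-pass emission filters. Measured on 20 μM lactone or carboxylate form in HSA-free PBS, pH 7.40 ± 0.05, 37 °C. Carboxylate made by mixing DMSO stock 1:1 with PBS pH 10.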

[6] = Excited-state lifetime value for free lactone form of compound in solution; format: ADME; in short: as §2
[7] = target: T1, Albumin (Homo sapiens, UniProt P02768); assay: Association constant for the binding of the lactone form to human serum albumin;(M aa)e-1
In short: (§3)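 Fluorescence lifetime titration in PBS, pH 7.40 ± 0.05, 37 °C. Total drug 20 μM, lactone or carboxylate form (carboxylate stock made by mixing DMSO stock 1:1 with PBS pH 10), titrated with varying HSA. Phase-shift lifetimes at 30 MHz modulation. Free fraction (τ − τB)/(τF − τB) plotted against log amino-acid residue concentration. K and n obtained by nonlinear least-squares fit to K = [Db]/([Df][aa]^n).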

[8] = target: T1, Albumin; assay: Association constant for the binding of the carboxylate form to human serum albumin;(M aa)e-1; in short: as §3
[9] = target: T1, Albumin; assay: Binding parameter of the carboxylate form to human serum albumin; n value; in short: as §3
[10] = target: T1, Albumin; assay: Binding parameter of the lactone form to human serum albumin; n value; in short: as §3

T1 sequence (P02768 whole entry): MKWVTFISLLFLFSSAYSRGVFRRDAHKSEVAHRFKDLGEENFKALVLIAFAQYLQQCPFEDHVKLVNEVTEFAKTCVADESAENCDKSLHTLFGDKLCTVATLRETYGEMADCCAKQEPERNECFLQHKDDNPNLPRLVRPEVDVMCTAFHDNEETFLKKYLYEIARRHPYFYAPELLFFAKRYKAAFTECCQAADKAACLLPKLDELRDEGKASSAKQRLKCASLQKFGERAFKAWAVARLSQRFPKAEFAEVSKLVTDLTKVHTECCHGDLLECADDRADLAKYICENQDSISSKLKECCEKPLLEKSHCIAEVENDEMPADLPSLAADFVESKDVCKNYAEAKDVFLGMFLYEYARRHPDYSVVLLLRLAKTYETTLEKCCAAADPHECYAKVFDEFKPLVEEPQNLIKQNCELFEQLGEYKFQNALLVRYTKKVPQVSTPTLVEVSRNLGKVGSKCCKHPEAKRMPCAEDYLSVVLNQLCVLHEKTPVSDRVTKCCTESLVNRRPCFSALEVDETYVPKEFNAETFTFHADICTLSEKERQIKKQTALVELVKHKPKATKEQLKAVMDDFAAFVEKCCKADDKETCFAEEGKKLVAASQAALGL

Row | Structure (SMILES) | half-life [1] [min] | half-life [2] [min] | T bound [3] [ns] | T bound [4] [ns] | T free [5] [ns] | T free [6] [ns] | K [7] | K [8] | Activity [9] | Activity [10]
1 | CCc1c2c(nc3ccc(C4CCN(C(=O)OC)CC4)cc13)-c1cc3c(c(=O)n1C2)COC(=O)C3(O)CC (stereo not drawn) | 29 | 25.6 | 3.7 | 4 | 4 | 3.7 |  |  |  | 
2 | CCC1(O)C(=O)OCc2c1cc1n(c2=O)Cc2cc3cc4c(cc3nc2-1)OCO4 (stereo not drawn) | 20.7 | 31.7 | 1.3 | 1.3 | 2.4 | 2 | 10 1/Maa | 2200 1/Maa | 1.7 | 1.3
3 | CCC1(O)C(=O)OCc2c1cc1n(c2=O)Cc2cc3c(Cl)c4c(cc3nc2-1)OCO4 (stereo not drawn) | 16.9 | 34.6 | 1.9 | 1.1 | 2.5 | 1.9 |  | 1200 1/Maa | 1.6 | 
4 | CCc1c2c(nc3ccc(O)cc13)-c1cc3c(c(=O)n1C2)COC(=O)[C@]3(O)CC [7-ETHYL-10-HYDROXYCAMPTOTHECIN] |  | 19.9 |  |  |  |  |  |  |  | 
5 | CC[C@@]1(O)C(=O)OCc2c1cc1n(c2=O)Cc2cc3c(N)cccc3nc2-1 [9-AMINOCAMPTOTHECIN] | 23.4 | 17.9 |  |  |  |  |  |  |  | 
6 | CC[C@@]1(O)C(=O)OCc2c1cc1n(c2=O)Cc2cc3ccccc3nc2-1 [CAMPTOTHECIN] | 12.5 | 23.8 | 2.7 | 1.3 | 4.3 | 4.2 | 30 1/Maa | 4700 1/Maa | 2.3 | 1.8
7 | CC[C@@]1(O)C(=O)OCc2c1cc1n(c2=O)Cc2cc3cc(O)ccc3nc2-1 [HYDROXYCAMPTOTHECIN] | 21.1 | 22.1 | 5.4 | 5.5 | 4 | 4 | 130 1/Maa | 260 1/Maa | 1.7 | 1.7
8 | CC[C@@]1(O)C(=O)OCc2c1cc1n(c2=O)Cc2cc3c(CN(C)C)c(O)ccc3nc2-1 [TOPOTECAN] | 28.9 | 22.8 | 6 | 6.1 | 6.1 | 6 |  |  |  | 
